Measured values published in ChEMBL document CHEMBL1137781, “Synthesis and preclinical evaluation of novel PET probes for P-glycoprotein function and expression” (J Med Chem, 2009).

How the values were obtained:
Conditions in all cases: in vivo
[1] = Biodistribution in 15 mg/kg unlabeled 6,7-dimethoxy-2-(3-(5-methoxy-3,4-dihydronaphthalen-1(2H)-ylidene)propyl)-1,2,3,4-tetrahydroisoquinoline pretreated Wistar rat red blood cells at 13+/-2 MBq, iv after 80 mins; format: ADME, organism-based, Erythrocyte; parameters: dose 15 mg/kg, route intravenous
Method in brief: (§1)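 Male Wistar rats given saline or unlabeled compound via tail vein: 15 mg/kg, dissolved at 10 mg/mL in saline with 35% ethanol. [11C] tracer (8-15 MBq) then given via penile vein. After microPET scanning the anesthetized rats were killed. Tissues were excised and weighed, and blood was spun for plasma and cell fraction. γ counting with decay correction. Results as SUV (tissue MBq/g × body weight/injected dose).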

[2] = Biodistribution in Wistar rat bulbus olfactorius at 11+/-2 MBq, iv after 80 mins; format: ADME, organism-based, Olfactory bulb
Heart = assay: Biodistribution in Wistar rat heart at 11+/-2 MBq, iv after 80 mins; format: ADME, organism-based
Method in brief: (§2)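 Male Wistar rats (12 h light/dark, chow ad libitum) were fitted with a femoral arterial cannula under isoflurane. They were pretreated via tail vein with saline, cyclosporin A (50 mg/kg), or nonradioactive tracer compound (15 mg/kg; 10 mg/mL in saline with 35% ethanol). The 11C tracer was then given via penile vein, followed by 76 min microPET. Animals were then terminated; excised tissues were weighed and gamma-counted with decay correction. Values are SUVs (tissue MBq/g × body weight g / injected MBq).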

Muscle tissue = assay: Biodistribution in Wistar rat muscle at 11+/-2 MBq, iv after 80 mins; format: ADME, organism-based; method in brief: as §2
[3] = Biodistribution in 15 mg/kg unlabeled 6,7-dimethoxy-2-(3-(5-methoxy-3,4-dihydronaphthalen-1(2H)-ylidene)propyl)-1,2,3,4-tetrahydroisoquinoline pretreated Wistar rat medulla at 13+/-2 MBq, iv after 80 mins; format: ADME, organism-based, Medulla of organ; parameters: dose 15 mg/kg, route intravenous; method in brief: as §1
Ileum [4] = assay: Biodistribution in 15 mg/kg unlabeled 6,7-dimethoxy-2-(3-(5-methoxy-3,4-dihydronaphthalen-1(2H)-ylidene)propyl)-1,2,3,4-tetrahydroisoquinoline pretreated Wistar rat ileum at 13+/-2 MBq, iv after 80 mins; format: ADME, organism-based; parameters: dose 15 mg/kg, route intravenous; method in brief: as §1
[5] = Biodistribution in Wistar rat medulla at 11+/-2 MBq, iv after 80 mins; format: ADME, organism-based, Medulla of organ; method in brief: as §2
Plasma [6] = assay: Biodistribution in 15 mg/kg unlabeled 6,7-dimethoxy-2-(3-(5-methoxy-3,4-dihydronaphthalen-1(2H)-ylidene)propyl)-1,2,3,4-tetrahydroisoquinoline pretreated Wistar rat plasma at 13+/-2 MBq, iv after 80 mins; format: ADME, organism-based; parameters: dose 15 mg/kg, route intravenous; method in brief: as §1
Kidney = assay: Biodistribution in 15 mg/kg unlabeled 6,7-dimethoxy-2-(3-(5-methoxy-3,4-dihydronaphthalen-1(2H)-ylidene)propyl)-1,2,3,4-tetrahydroisoquinoline pretreated Wistar rat kidney at 13+/-2 MBq, iv after 80 mins; format: ADME, organism-based; parameters: dose 15 mg/kg, route intravenous; method in brief: as §1
Cerebellum = assay: Biodistribution in 15 mg/kg unlabeled 6,7-dimethoxy-2-(3-(5-methoxy-3,4-dihydronaphthalen-1(2H)-ylidene)propyl)-1,2,3,4-tetrahydroisoquinoline pretreated Wistar rat cerebellum at 13+/-2 MBq, iv after 80 mins; format: ADME, organism-based; parameters: dose 15 mg/kg, route intravenous; method in brief: as §1
[7] = Biodistribution in 15 mg/kg unlabeled 6,7-dimethoxy-2-(3-(5-methoxy-3,4-dihydronaphthalen-1(2H)-ylidene)propyl)-1,2,3,4-tetrahydroisoquinoline pretreated Wistar rat parietal/temporal/occipital cortex at 13+/-2 MBq, iv after 80 mins; format: ADME, organism-based; parameters: dose 15 mg/kg, route intravenous; method in brief: as §1
[8] = Biodistribution in 15 mg/kg unlabeled 6,7-dimethoxy-2-(3-(5-methoxy-3,4-dihydronaphthalen-1(2H)-ylidene)propyl)-1,2,3,4-tetrahydroisoquinoline pretreated Wistar rat cingulate cortex at 13+/-2 MBq, iv after 80 mins; format: ADME, organism-based; parameters: dose 15 mg/kg, route intravenous; method in brief: as §1
[9] = Biodistribution in Wistar rat parietal/temporal/occipital cortex at 11+/-2 MBq, iv after 80 mins; format: ADME, organism-based; method in brief: as §2
Hippocampus [10] = assay: Biodistribution in 15 mg/kg unlabeled 6,7-dimethoxy-2-(3-(5-methoxy-3,4-dihydronaphthalen-1(2H)-ylidene)propyl)-1,2,3,4-tetrahydroisoquinoline pretreated Wistar rat hippocampus at 13+/-2 MBq, iv after 80 mins; format: ADME, organism-based; parameters: dose 15 mg/kg, route intravenous; method in brief: as §1
[11] = Biodistribution in Wistar rat fat at 11+/-2 MBq, iv after 80 mins; format: ADME, organism-based, Adipose tissue; method in brief: as §2
Ileum [12] = assay: Biodistribution in Wistar rat ileum at 11+/-2 MBq, iv after 80 mins; format: ADME, organism-based; method in brief: as §2
[13] = Biodistribution in Wistar rat frontal cortex at 11+/-2 MBq, iv after 80 mins; format: ADME, organism-based; method in brief: as §2
Duodenum = assay: Biodistribution in Wistar rat duodenum at 11+/-2 MBq, iv after 80 mins; format: ADME, organism-based; method in brief: as §2
Pancreas = assay: Biodistribution in Wistar rat pancreas at 11+/-2 MBq, iv after 80 mins; format: ADME, organism-based; method in brief: as §2
Pons = assay: Biodistribution in Wistar rat pons at 11+/-2 MBq, iv after 80 mins; format: ADME, organism-based
Colon = assay: Biodistribution in Wistar rat colon at 11+/-2 MBq, iv after 80 mins; format: ADME, organism-based; method in brief: as §2
Hippocampus [14] = assay: Biodistribution in Wistar rat hippocampus at 11+/-2 MBq, iv after 80 mins; format: ADME, organism-based; method in brief: as §2
[15] = Biodistribution in Wistar rat red blood cells at 11+/-2 MBq, iv after 80 mins; format: ADME, organism-based, Erythrocyte
Lung = assay: Biodistribution in Wistar rat lung at 11+/-2 MBq, iv after 80 mins; format: ADME, organism-based; method in brief: as §2
Plasma [16] = assay: Biodistribution in Wistar rat plasma at 11+/-2 MBq, iv after 80 mins; format: ADME, organism-based
Method in brief: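 Male Wistar rats under isoflurane with saline pretreatment via tail vein. Carbon-11 tracer (8–15 MBq, saline-diluted) was given via the penile vein. After the 76 min microPET list-mode scan, the anesthetized animals were killed and blood collected. Plasma was separated by centrifugation (5 min, 1000g), weighed, and gamma-counted with decay correction. Results are given as SUV (tissue MBq/g × body weight/injected dose).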

Spleen = assay: Biodistribution in 15 mg/kg unlabeled 6,7-dimethoxy-2-(3-(5-methoxy-3,4-dihydronaphthalen-1(2H)-ylidene)propyl)-1,2,3,4-tetrahydroisoquinoline pretreated Wistar rat spleen at 13+/-2 MBq, iv after 80 mins; format: ADME, organism-based; parameters: dose 15 mg/kg, route intravenous; method in brief: as §1
Striatum = assay: Biodistribution in Wistar rat striatum at 11+/-2 MBq, iv after 80 mins; format: ADME, organism-based
Bone = assay: Biodistribution in Wistar rat bone at 11+/-2 MBq, iv after 80 mins; format: ADME, organism-based, Bone element

## COc1cc2c(cc1OC)CN(CC/C=C1\CCCc3c(O[11CH3])cccc31)CC2
[1]
  SUV: 0.3
[2]
  SUV: 0.64
Heart
  SUV: 0.48
Muscle tissue
  SUV: 0.52
[3]
  SUV: 0.46
Ileum [4]
  SUV: 0.91
[5]
  SUV: 0.46
Plasma [6]
  SUV: 0.56
Kidney
  SUV: 1.3
Cerebellum
  SUV: 0.4
[7]
  SUV: 0.43
[8]
  SUV: 0.31
[9]
  SUV: 0.65
Hippocampus [10]
  SUV: 0.44
[11]
  SUV: 0.35
Ileum [12]
  SUV: 1.94
[13]
  SUV: 0.65
Duodenum
  SUV: 3.06
Pancreas
  SUV: 4.02
Pons
  SUV: 0.6
Colon
  SUV: 1.85
Hippocampus [14]
  SUV: 0.45
[15]
  SUV: 0.24
Lung
  SUV: 1.34
Plasma [16]
  SUV: 0.49
Spleen
  SUV: 1.72
Striatum
  SUV: 0.46
Bone
  SUV: 0.78
